This is an account of results in ChEMBL document CHEMBL1158036, “Steroidal saponins from Solanum nigrum” (J Nat Prod, 2006).

Test [1] deals with SF-268. Nature of the test: Cytotoxicity against human SF-268 after 48 hrs by MTT assay. In kind it is functional, cell-based. The following applies: for IC50: SF-268, 48 h. In short, it runs like this:
(§1)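 Cells grown in RPMI 1640 with 10% FBS, trypsinized at 70% confluence; 1.0 × 10^4 cells per well cultured 24 h before treatment. Compounds at 100-3.125 µM, vehicle 0.1% DMSO, 48 h exposure; MTT read at 570 nm. IC50 where 100 × (C − T)/(C − B) = 50, derived by LOGIT method; mean ± SD of three independent experiments.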

For test [2], the system named is NCI-H460. The experiment in a line: Cytotoxicity against human NCI-H460 after 48 hrs by MTT assay. In kind it is functional, cell-based. To be noted: for IC50: NCI-H460, 48 h. In short, it runs like this:
as §1

Test [3] in a line: (§2) Cytotoxicity against human Hep G2 after 48 hrs by MTT assay. In kind it is functional. To be noted: HepG2, 48 h. A digest of the protocol:
as §1

Test [4] concerns MCF7. Nature of the test: Cytotoxicity against human MCF7 after 48 hrs by MTT assay. The following applies: for IC50: MCF7, 48 h. In kind it is functional, cell-based. A digest of the protocol:
as §1

In test [5] the test system is HepG2. The description is as §2. In kind it is functional. A digest of the protocol:
as §1

As to `C[C@@H]1CC[C@@]2(OC1)O[C@H]1C[C@H]3[C@@H]4CC[C@H]5C[C@@H](O[C@@H]6O[C@H](CO)[C@H](O[C@@H]7O[C@H](CO)[C@@H](O)[C@H](O[C@@H]8OC[C@@H](O)[C@H](O)[C@H]8O)[C@H]7O[C@@H]7O[C@H](CO)[C@@H](O)[C@H](O)[C@H]7O)[C@H](O)[C@H]6O)CC[C@]5(C)[C@H]4CC[C@]3(C)[C@H]1[C@@H]2C` [DEGALACTOTIGONIN], the IC50 in test [1] amounted to 3.19 µM; in test [2], 4.49 µM; in test [3], 0.25 µM; in test [4], 1.57 µM.

With `C[C@@H]1CC[C@@]2(OC1)O[C@H]1C[C@H]3[C@@H]4CC=C5C[C@@H](O[C@@H]6O[C@H](CO)[C@@H](O[C@@H]7O[C@@H](C)[C@H](O)[C@@H](O)[C@H]7O[C@@H]7O[C@H](CO)[C@@H](O)[C@H](O)[C@H]7O)[C@H](O)[C@H]6O[C@@H]6O[C@@H](C)[C@H](O)[C@@H](O)[C@H]6O)CC[C@]5(C)[C@H]4CC[C@]3(C)[C@@]1(O)[C@@H]2C`, the Activity result in test [1], in test [2], in test [5] and in test [4] was “Not toxic” throughout.

`C[C@@H]1CC[C@@]2(OC1)O[C@H]1[C@H](O)[C@H]3[C@@H]4CC[C@H]5C[C@@H](O[C@@H]6O[C@H](CO)[C@H](O[C@@H]7O[C@H](CO)[C@@H](O)[C@H](O[C@@H]8OC[C@@H](O)[C@H](O)[C@H]8O)[C@H]7O[C@@H]7O[C@H](CO)[C@@H](O)[C@H](O)[C@H]7O)[C@H](O)[C@H]6O)CC[C@]5(C)[C@H]4CC[C@]3(C)[C@H]1[C@@H]2C`: the Activity result in test [1], in test [2], in test [5] and in test [4] was “Not toxic” throughout.

Consider `C[C@@H]1C[C@H](O)[C@@]2(OC1=O)O[C@H]1[C@H](O)[C@H]3[C@@H]4CC[C@H]5C[C@@H](O[C@@H]6O[C@H](CO)[C@H](O[C@@H]7O[C@H](CO)[C@@H](O)[C@H](O[C@@H]8OC[C@@H](O)[C@H](O)[C@H]8O)[C@H]7O[C@@H]7OC[C@H](O)[C@H](O)[C@H]7O)[C@H](O)[C@H]6O[C@@H]6O[C@@H](C)[C@H](O)[C@@H](O)[C@H]6O)CC[C@]5(C)[C@H]4CC[C@]3(C)[C@H]1[C@@H]2C`, for which the Activity result in test [1], in test [2], in test [5] and in test [4] was “Not toxic” throughout.

Regarding `C[C@@H]1C[C@H](O)[C@@]2(OC1=O)O[C@H]1C[C@H]3[C@@H]4CC[C@H]5C[C@@H](O[C@@H]6O[C@H](CO)[C@H](O[C@@H]7O[C@H](CO)[C@@H](O)[C@H](O[C@@H]8OC[C@@H](O)[C@H](O)[C@H]8O)[C@H]7O[C@@H]7OC[C@H](O)[C@H](O)[C@H]7O)[C@H](O)[C@H]6O[C@@H]6O[C@@H](C)[C@H](O)[C@@H](O)[C@H]6O)CC[C@]5(C)[C@H]4CC[C@]3(C)[C@H]1[C@@H]2C`, the Activity result in test [1], in test [2], in test [5] and in test [4] was “Not toxic” in each case.

As for `C[C@H]1CO[C@@]2(O[C@H]3C[C@H]4[C@@H]5CC[C@H]6C[C@@H](O[C@@H]7O[C@H](CO)[C@H](O[C@@H]8O[C@H](CO)[C@@H](O)[C@H](O[C@@H]9OC[C@@H](O)[C@H](O)[C@H]9O)[C@H]8O[C@@H]8O[C@H](CO)[C@@H](O)[C@H](O)[C@H]8O)[C@H](O)[C@H]7O)CC[C@]6(C)[C@H]5CC[C@]4(C)[C@H]3[C@@H]2C)[C@@H](O[C@@H]2O[C@H](CO)[C@@H](O)[C@H](O)[C@H]2O)C1`, the Activity result in test [1], in test [2], in test [5] and in test [4] was “Not toxic” each time.

`C[C@@H]1C[C@H](O)[C@@]2(OC1=O)O[C@H]1[C@H](O)[C@H]3[C@@H]4CC[C@H]5C[C@@H](O[C@@H]6O[C@H](CO)[C@H](O[C@@H]7O[C@H](CO)[C@@H](O)[C@H](O[C@@H]8O[C@H](CO)[C@@H](O)[C@H](O)[C@H]8O)[C@H]7O[C@@H]7O[C@H](CO)[C@@H](O)[C@H](O)[C@H]7O)[C@H](O)[C@H]6O)CC[C@]5(C)[C@H]4CC[C@]3(C)[C@H]1[C@@H]2C`: the Activity result in test [1], in test [2], in test [5] and in test [4] was “Not toxic” throughout.

Regarding `CC[C@@]1(O)C(=O)OCc2c1cc1n(c2=O)Cc2cc3cc(O)ccc3nc2-1` [HYDROXYCAMPTOTHECIN], the IC50 in test [1] is 29.9 µM; in test [2], 38.6 µM; in test [3], 6.49 µM; in test [4] it was 19.1 µM.
